These results are taken from paper PMC4076036 (Journal of Natural Products, 2014).

One series relates to tyrosinase/TRP-1 complex. Briefly: Co-immunoprecipitation with antibody against TRP-1. As to conditions: 3 days, forskolin-supplemented medium. The format is cell-based, mouse.
Series [1] deals with tyrosinase. Briefly: Glycosylation analysis of tyrosinase. The format is cell-based, mouse. As to conditions: forskolin-supplemented medium, Endo H digestion.
In a further series the test system is MITF, tyrosinase, TRP-1. In kind it is cell-based, mouse. As to conditions: 1 day, forskolin-supplemented medium. The method, boiled down: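 Melan-a cells were co-treated with 1 μM forskolin, with or without the test compound, for 1 day. Proteins were extracted in PhosphoSafe buffer, run on 10% SDS-PAGE, semidry-transferred to PVDF and blocked in 3% BSA. Blots were probed for tyrosinase, TRP-1, TRP-2, MITF and β-actin, then HRP secondary antibodies (1 h, room temperature). Detection was by ECL, with stripping before reprobing.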

The target in series [2] is T1, tyrosinase (Mus musculus, UniProt P11344).
T1 sequence (P11344 19-533): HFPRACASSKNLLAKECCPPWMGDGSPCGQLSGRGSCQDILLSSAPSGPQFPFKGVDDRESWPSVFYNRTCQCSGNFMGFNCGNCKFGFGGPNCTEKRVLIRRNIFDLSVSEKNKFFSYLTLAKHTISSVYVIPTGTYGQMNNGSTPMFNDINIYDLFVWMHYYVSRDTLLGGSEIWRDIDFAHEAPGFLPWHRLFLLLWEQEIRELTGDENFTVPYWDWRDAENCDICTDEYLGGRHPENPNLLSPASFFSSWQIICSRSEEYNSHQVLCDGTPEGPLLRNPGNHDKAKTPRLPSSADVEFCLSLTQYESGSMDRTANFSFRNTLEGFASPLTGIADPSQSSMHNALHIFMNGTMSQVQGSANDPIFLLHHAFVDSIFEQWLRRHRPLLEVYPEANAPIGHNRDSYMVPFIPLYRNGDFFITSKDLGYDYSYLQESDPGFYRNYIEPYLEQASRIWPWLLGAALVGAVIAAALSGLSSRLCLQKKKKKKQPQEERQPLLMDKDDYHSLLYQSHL
Kind of series: Tyrosinase activity in treated melan-a cells. In kind it is cell-based. As to conditions: 60 μM, 3 days, 20 nM TPA; TPA alone 100%.

Series [3] has as its system melan-a melanocytes. Kind of series: Confocal immunofluorescence microscopy of tyrosinase localization. In kind it is cell-based, mouse.
In series [4] the test system is melan-a melanocytes. Kind of series: Sulforhodamine B cytotoxicity assay. The format is cell-based, mouse. As to conditions: 3 days, with or without forskolin. An outline of the steps:
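Melan-a cells in RPMI-1640 with 5% FBS and antibiotics were seeded at 20 000 cells/0.1 mL/well. They were exposed to the test compound for 72 h in medium with 20 nM TPA, 1 μM forskolin, or vehicle alone. Viability was read by the sulforhodamine B colorimetric assay. Values are mean ± SD of triplicate experiments.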

Another series has as its target T2, melan-a tyrosinase (Mus musculus, UniProt P11344).
T2 sequence (P11344 19-533): T1 sequence (P11344 19-533)
The format is biochemical. As to conditions: for type of tyrosinase inhibition: Lineweaver–Burk plot, L-DOPA.

As to `OC[C@H]1O[C@@H](Oc2c(O)cc(O)cc2/C=C/c2ccc(O)cc2)[C@H](O)[C@@H](O)[C@@H]1O` [Compound 1, 2,3,5,4′-Tetrahydroxystilbene-2-O-β-D-glucopyranoside], the “tyrosinase co-immunoprecipitated with TRP-1” value with tyrosinase/TRP-1 complex is “reduction of immunoprecipitated tyrosinase”. Further, the “immature Endo H-sensitive form of tyrosinase” value in the series with tyrosinase [1] is given as “No immature Endo H-sensitive form of tyrosinase was present”. Moreover, in the series on MITF, tyrosinase, TRP-1, the TRP-1 expression entry is “not prominent”, the “expression of MITF” value is recorded as “suppressed” and the expression of tyrosinase result was “suppressed”. The compound also came in with a tyrosinase activity at tyrosinase [2] of 65%. In addition, the “tyrosinase localization (calnexin/ER, Lamp-1/lysosome)” value in the series with melan-a melanocytes [3] (60 μM, 3 days) was “no aberrant tyrosinase is trapped in the ER and lysosome”. The cytotoxic effect result with melan-a melanocytes [4] is “did not exert any cytotoxic effect”. On melan-a tyrosinase, the “type of tyrosinase inhibition” value is listed as “noncompetitive”. Further, on melan-a tyrosinase (tyrosinase mixed with compound 24 h prior to kinetic analysis), the “reversibility of binding to tyrosinase” value is “likely reversible”.
In the case of `CC(=O)[C@H]1CC[C@H]2[C@@H]3CCC4=CC(=O)CC[C@]4(C)[C@H]3CC[C@]12C` [progesterone], in the series with melan-a melanocytes [3] (15 μM, 4 days), the “colocalization of tyrosinase and Lamp-1” value is “Colocalization of both tyrosinase and Lamp-1 were also observed”.
As to `Oc1ccc(/C=C/c2cc(O)cc(O)c2)cc1` [resveratrol, reference compound], the “colocalization of calnexin and tyrosinase” value in the series on melan-a melanocytes [3] (85 μM, 1 day, positive control) was “clearly colocalize to the ER”. On melan-a tyrosinase, the Vmax is reported as 2.5 × 10^–4 ΔA490/s and the “type of tyrosinase inhibition” value was “noncompetitive”.
